Hits are enriched below; roughly 3.5% of the tested compounds scored in any of these assays.
MrgX1 PAM: allosterically activates human MrgX1 receptor signaling. Q96LB2. MrgX1-HEK293, Fluo-4 calcium flux, FDSS; active compounds read high. B-score at 10 µM. hit rate 0.63% among 310,000. AID 588675;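 active = plate-corrected calcium response at least 3 library SD above typical, normal starting fluorescence, not activating the receptor alone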;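 note: compound read alongside a low EC10 to EC30 dose of BAM8-22 agonist; peak minus trough fluorescence over baseline measured at the second addition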
Target sequence (Q96LB2 whole entry, looked up): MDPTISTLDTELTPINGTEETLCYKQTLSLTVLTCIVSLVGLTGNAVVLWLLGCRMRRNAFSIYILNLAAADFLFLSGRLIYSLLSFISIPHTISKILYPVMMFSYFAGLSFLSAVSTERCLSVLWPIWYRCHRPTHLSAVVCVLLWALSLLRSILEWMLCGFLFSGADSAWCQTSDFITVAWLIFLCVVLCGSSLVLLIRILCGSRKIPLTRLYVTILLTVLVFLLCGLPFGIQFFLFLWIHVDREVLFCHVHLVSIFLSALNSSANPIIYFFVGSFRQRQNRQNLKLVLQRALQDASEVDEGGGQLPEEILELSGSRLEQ
MrgX1 agonist: agonists of human MrgX1 receptor. MrgX1-HEK293 cells, Fluo-4 calcium fluorescence, agonist mode; active compounds read high. Q96LB2. B-score at 10 µM. hit rate 0.44% among 310,000. AID 588627;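 active = calcium response B-score plate-corrected fluorescence ratio at least 3 library SD, with starting fluorescence B-score inside 5 SD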
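Material: HEK293 cells stably expressing human MrgX1 receptor | Quantity: 15,000 cells per well | Times: Cells plated overnight, dye loaded 0.5 h 37 °C, 0.5 h room temperature | Measured by: Kinetic Fluo-4 NW fluorescence of intracellular calcium | Control set: Positive and negative controls per plate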
RGS4 inh: inhibitors of human RGS4 | P49798 | HEK293 M3R/RGS4 inducible, Fluo-4 calcium flux; active compounds read high; triggered by carbachol at its EC20 | B-score at 10 µM | hit rate 0.45% among 310,000 | AID 463165;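 active = B-score, a plate-corrected calcium signal, over three deviations above library mean, with baseline fluorescence within five deviations of library mean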;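 note: RGS4 expression induced by doxycycline in cells with stable M3 receptor; B-score is computed from the integrated fluorescence ratio over baseline after carbachol; higher B-score means a larger calcium signal and so more RGS4 inhibition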
Target sequence (P49798 whole entry, looked up): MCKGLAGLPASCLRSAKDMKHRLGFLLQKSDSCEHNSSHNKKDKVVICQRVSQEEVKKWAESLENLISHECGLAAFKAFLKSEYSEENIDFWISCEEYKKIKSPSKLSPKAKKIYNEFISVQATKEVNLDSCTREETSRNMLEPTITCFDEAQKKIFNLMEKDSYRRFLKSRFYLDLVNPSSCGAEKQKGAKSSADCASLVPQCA
RGS4 act: RGS4 potentiation or activation; B-score at 10 µM; HEK293 M3R/inducible RGS4, carbachol calcium flux Fluo4; active compounds read low; hit rate 0.92% among 310,000;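 active = B-score of the integrated calcium signal more than 4 SD below the library mean, with starting fluorescence not abnormally high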;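 note: negative B-score means reduced calcium response which marks RGS4 activation or potentiation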
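System: HEK293 FlpIn-TREx cells, stable M3R, doxycycline-inducible RGS4. Timing: overnight RGS4 induction, 30 min dye load 37 °C, 20 min compound RT. Also added: carbachol, ECmax concentration. Measured by: Fluo4 fluorescence kinetic imaging of calcium. Evaluation: integrated calcium ratio converted to B score.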
MrgX1 antagonist: antagonists of human MrgX1 receptor; Q96LB2; MRGX1-HEK293 calcium flux, Fluo-4, BAM8-22 antagonism; active compounds read low; B-score at 10 µM; hit rate 1.3% among 310,000; AID 588676;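 active = calcium-response B-score plate-corrected more than 3 library SD below zero, starting fluorescence within 5 deviations, no agonist response on first addition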;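 note: peak minus trough fluorescence over baseline after final BAM8-22 challenge near maximal dose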
Numbers without * were called inactive; i = inactive; . = no result shown.

SMILES	MrgX1 PAM	MrgX1 agonist	RGS4 inh	RGS4 act	MrgX1 antagonist
COc1cc(/C=N/N=C(N)N)ccc1OCc1ccccc1Cl	6.5*	i	i	i	i
COc1ccc(NC(=O)c2ccc(Cl)c(S(=O)(=O)NCC3CCCO3)c2)c(OC)c1 (centres undefined)	i	i	i	i	i
O=[N+]([O-])c1ccc(Nc2ccccc2)c2nonc12	i	i	i	i	i
Cc1cc(C)cc(N(CCC#N)C(=O)COC(=O)C2CCN(c3ccc(C(F)(F)F)cn3)CC2)c1	i	i	i	-7*	i
COc1ccc(OCC(=O)N/N=C2\CCc3ccccc32)cc1	i	i	i	i	i
O=C(CSc1nnc2ccc(-c3ccc(F)cc3)nn12)N1CCOCC1	i	i	i	i	i
CCCOc1cccc(-c2cc(C(=O)N/N=C/c3ccccn3)c3ccccc3n2)c1	i	i	i	-9.1*	i
O=C(CN1C(=O)NC2(CCCC2)C1=O)NNC(=O)c1ccccc1	i	i	i	i	i
COc1ccccc1N1CCN(C(=O)CN(C)S(=O)(=O)c2ccc3c(c2)c(=O)n(C)c(=O)n3C)CC1	i	i	i	i	i
O=C(c1nn(Cc2ccccc2)c(=O)c2ccccc12)N1CCN(c2ccccn2)CC1	i	i	i	i	i
COc1cc(Cl)cc2c1Sc1ccccc1/C2=C/CCN(C)C	i	i	i	-7.1*	i
CC(C)(C)c1ccc(CNc2ccc([N+](=O)[O-])cn2)cc1	i	i	i	i	i
Cc1ccc(C)c(N(CC(=O)NC(C)(C)C)C(=O)CCC(=O)Nc2nccs2)c1	i	i	i	i	i
OCC[C@@H]1C[C@@H](O)[C@H](O)[C@@]2(OCCc3ccccc32)O1	i	i	i	i	i
CCOC(=O)c1c(-c2ccccc2)oc2ccc(OCC(O)CN(C)C)cc12 (centres undefined)	i	i	i	i	i
Cc1ccccc1C(=O)NNc1ccc([N+](=O)[O-])cc1	i	i	i	i	-6.8*
O=[N+]([O-])c1ccccc1S(=O)(=O)N1CCN(C2CCN(Cc3ccccc3)CC2)CC1	i	i	i	-7.3*	i
CCCCNC(=O)CN(c1cccc(Br)c1)S(C)(=O)=O	i	i	i	i	i
CC(=O)Nc1ccc(NC(=O)c2ccc(CN3CCc4ccccc4C3)cc2)cc1	i	i	i	i	i
CC(C)(C)c1ccc(/C=N/NC(=O)C[n+]2ccccc2)cc1	i	i	i	-7.1*	i
CS(=O)(=O)c1cccc(-c2nnc(NC(=O)C3=COCCO3)o2)c1	i	i	i	i	-4.9*
CCN(CC)N=Nc1ccc(C(=O)O)cc1	i	i	i	i	-5.5*
CCc1ccc(/C=N\NC(=O)c2ccc(Br)o2)s1	i	i	i	i	-4.9*
O=C(NNc1c2ccccc2nc2ccccc12)c1ccccc1O	i	i	i	i	i
CC(NC(=O)c1sc2cc([N+](=O)[O-])ccc2c1Cl)C(C)(C)C (centres undefined)	6.9*	i	i	i	i
SMILES	MrgX1 PAM	MrgX1 agonist	RGS4 inh	RGS4 act	MrgX1 antagonist
CCCCCCN1N=C(C)C(C(=O)c2ccc(Cl)cc2)C1=O (centres undefined)	i	66*	i	i	i
COc1ccc(-c2nc(CS(=O)(=O)CC(=O)NCCCN3CCN(C)CC3)c(C)o2)cc1	i	i	i	i	i
COC(=O)c1c(NC(=O)C2CCCCC2)sc2c1CC(C)(C)NC2(C)C	i	i	i	i	i
Cn1c(CNC(=O)c2ccco2)nnc1SCCOc1ccccc1	.	.	i	i	.
C1=CN2CCC1C(c1ccccc1)C2 (centres undefined)	i	i	i	-7.3*	i
CC1(C)OC(=O)C(=CNc2ccccc2)C(=O)O1	i	i	i	i	-7.3*
CC(C)c1nc2sc3c(SCC(N)=O)ncnc3c2c2c1CCC2	i	i	i	i	i
Cc1ccc(-n2nc3ccc(NC(=O)/C=C/c4ccco4)cc3n2)cc1	i	i	i	i	-6.3*
O=C(CCNS(=O)(=O)c1ccccc1)OCC(=O)c1ccc(Br)cc1	i	i	i	i	i
COc1ccc(N(C(C)=O)c2nc(C)cc(C)c2C#N)c(OC)c1	i	i	i	i	i
CC(C)COc1cccc(-c2cc(C(=O)N/N=C/c3ccncc3)c3ccccc3n2)c1	i	i	i	-7.4*	i
N#CCC(=O)N1CCN(C=O)CC1	i	i	i	i	-5.5*
O=S1(=O)N=C(N2CCc3ccccc3C2)c2ccccc21	i	i	i	-7.4*	i
Brc1cccc(C2Nc3cccc4cccc(c34)N2)c1	i	i	i	i	i
C#CCOCCOCCOCCNc1nc(N2CCN(C(=O)CCCCCCCCCCNC(=O)[C@H](CCCCN)n3cc(C)nn3)CC2)nc(N2CCN(C(=O)CCCCCCCCCCNC(=O)[C@@H]([C@H](C)CC)n3cc(CCCCCN)nn3)CC2)n1	i	120*	.	.	i
CC(=O)Nc1ccc(NC(=O)c2c(-c3ccccc3)noc2C)cn1	i	i	i	i	i
Cc1ccccc1Nc1nc(-c2cccnc2)nc2ccccc12	i	42*	i	-7.2*	i
COc1cc(C(=O)N/N=C/c2ccc(OC(=O)c3cccc(C)c3)c(OC)c2)ccc1O	i	i	i	-7.1*	i
O=C(NCc1cccnc1)C(=O)Nc1cc2c3c(c1)CC(=O)N3CCC2	i	i	i	i	i
O=C(c1cc(-c2cccs2)nn1-c1ccccc1)N1CCN(S(=O)(=O)c2ccccc2)CC1	i	i	i	-7.2*	i
COc1ccccc1NS(=O)(=O)c1cc([N+](=O)[O-])ccc1N/N=C/c1sc(N2CCOCC2)nc1-c1ccccc1	i	i	i	i	-8*
Cc1nonc1NC(=O)CSc1nc(C23CC4CC(CC(C4)C2)C3)nc2ccccc12	i	i	i	i	i
Oc1ccc(C[C@@H]2CNCCN2CCc2cccc(F)c2)cc1	i	i	i	i	i
COc1cc(S(=O)(=O)Nc2ccc(C)cc2)ccc1N=Cc1c(C)c(C#N)c(=O)n(C)c1O	i	i	i	-8.6*	i
COc1ccc(C(=O)/C=C2/C(=O)Nc3ccccc32)cc1OC	i	i	12*	i	i
Oc1ccc(/C=N/Nc2nc(-c3cccnc3)nc3ccccc23)c(O)c1	i	i	i	i	i

Bioassay records: PubChem BioAssay, Johns Hopkins Ion Channel Center
